Measured values: ChEMBL document CHEMBL3351460, “Structure-Metabolism Relationships in the Glucuronidation of d-Amino Acid Oxidase Inhibitors” (ACS Med Chem Lett, 2014)

Columns and labels:
[1] = Drug metabolism in mouse liver microsomes assessed as glucuronidation of compound measured as compound remaining after 30 mins by LC/MS analysis; type: ADME; conditions: read-out: Stability
How it was run: (§1)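 Liver microsomes (mouse or rat), 0.5 mg protein/mL, incubated at 37 °C with UDPGA (2 mM) as cofactor for glucuronidation. Parent compound remaining was quantified after 30 and 60 min and expressed as % remaining.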

[2] = Drug metabolism in mouse liver microsomes assessed as glucuronidation of compound measured as compound remaining after 60 mins by LC/MS analysis; type: ADME; conditions: read-out: Stability; how it was run: as §1
[3] = Plasma clearance in CD1 mouse at 30 mg/kg, po and 10 mg/kg, iv; type: ADME, organism-based
[4] = Drug metabolism in human liver microsomes assessed as glucuronidation of compound measured as compound remaining after 30 mins by LC/MS analysis; type: ADME; conditions: read-out: Stability
How it was run: (§2)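 Human liver microsomes (0.5 mg protein/mL) incubated with compound at 37 °C in the presence of UDPGA (2 mM), with a UDPGA-free control incubation. Remaining parent compound quantified after 30 and 60 min and expressed as % remaining.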

[5] = Drug metabolism in rat liver microsomes assessed as glucuronidation of compound measured as compound remaining after 60 mins by LC/MS analysis; type: ADME; conditions: read-out: Stability; how it was run: as §1
[6] = Oral bioavailability in CD1 mouse at 30 mg/kg; type: ADME, organism-based; conditions: in vivo
[7] = Drug metabolism in rat liver microsomes assessed as glucuronidation of compound measured as compound remaining after 30 mins by LC/MS analysis; type: ADME; conditions: read-out: Stability; how it was run: as §1
[8] = Drug metabolism in human liver microsomes assessed as glucuronidation of compound measured as compound remaining after 60 mins by LC/MS analysis; type: ADME; conditions: read-out: Stability; how it was run: as §2
D-amino-acid oxidase = D-amino-acid oxidase (Homo sapiens, UniProt P14920); assay: Inhibition of human D-amino acid oxidase
Sequence of D-amino-acid oxidase (P14920 whole entry): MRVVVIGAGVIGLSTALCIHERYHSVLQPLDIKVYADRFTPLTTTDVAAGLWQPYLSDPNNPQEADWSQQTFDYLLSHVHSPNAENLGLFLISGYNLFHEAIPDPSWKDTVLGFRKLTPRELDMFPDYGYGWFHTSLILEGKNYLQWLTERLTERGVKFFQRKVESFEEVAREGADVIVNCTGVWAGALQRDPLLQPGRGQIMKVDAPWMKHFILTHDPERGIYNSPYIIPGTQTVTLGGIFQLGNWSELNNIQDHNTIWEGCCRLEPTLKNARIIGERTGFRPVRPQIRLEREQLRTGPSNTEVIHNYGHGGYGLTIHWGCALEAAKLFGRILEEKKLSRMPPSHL

| SMILES | remaining at 0.5 h [1] [%] | remaining at 1 h [2] [%] | further results |
| --- | --- | --- | --- |
| O=c1[nH]cc(CCc2ccccc2)cc1O | 5 | 3 |  |
| O=c1cc(CSc2ccc(Cl)c(Cl)c2)occ1O | 20 | 5 |  |
| Cc1cc(C(=O)O)n[nH]1 | 92 | 78 |  |
| O=c1[nH]c2cc(F)ccc2cc1O | < 1 | < 1 | remaining at 1 h [5]: < 1%; remaining at 0.5 h [7]: < 1% |
| O=c1[nH]c2cccc(Cl)c2cc1O | < 1 | < 1 | remaining at 1 h [5]: < 1%; remaining at 0.5 h [7]: < 1% |
| O=C(O)c1cc2sccc2[nH]1 | 98 | 100 |  |
| O=c1oc2ccccc2cc1O [3-HYDROXYCOUMARIN] | < 1 | < 1 |  |

Continued, in another order:

| remaining at 0.5 h [1] [%] | remaining at 1 h [2] [%] | SMILES | further results |
| --- | --- | --- | --- |
| < 1 | < 1 | O=c1[nH]c2ccccc2cc1O |  |
| < 1 | < 1 | O=c1[nH]c2c(F)cc(F)cc2n1O |  |
| 77 | 59 | O=c1[nH]nc(CCc2cc(F)cc(F)c2)cc1O | clearance [3]: 39 mL/min/kg; remaining at 0.5 h [4]: 81%; remaining at 1 h [5]: 51%; bioavailability [6]: 31%; remaining at 0.5 h [7]: 69%; remaining at 1 h [8]: 62% |
| 103 | 102 | O=C(O)c1cc(CCc2ccc(Cl)cc2)n[nH]1 | IC50 (D-amino-acid oxidase): < 1 µM |
| 58 | 33 | Oc1noc2cc(Cl)ccc12 |  |
